Measured values taken from ChEMBL document CHEMBL4145683, “Total Synthesis and Structure-Activity Relationships Study of Odilorhabdins, a New Class of Peptides Showing Potent Antibacterial Activity” (J Med Chem, 2018).
≈ marks a conversion by molar mass, not a printed value. Non-standard residues stand in square brackets, D forms with d. Residues, ends and D or L forms follow the SMILES beside them. *: point of attachment. Dab(3S-OH) = NC[C@H](O)[C@H](N)C(=O)O; ΔZArg = N=C(N)NCC/C=C(\N)C(=O)O; dOrn = NCCC[C@@H](N)C(=O)O; Abu = CC[C@H](N)C(=O)O; NH(CH2)4NH2 = NCCCCN*

Legend:
Klebsiella pneumoniae = assay: Antimicrobial activity against Klebsiella pneumoniae ATCC 43816 by broth microdilution method; type: functional; settings: Klebsiella pneumoniae, ATCC 43816; read-out: MIC
Method in brief: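 Broth microdilution MIC per CLSI M07-A10, with inoculum prepared by direct colony suspension. Reference strains were from ATCC and NCTC.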

Escherichia coli [1] = assay: Inhibition of bacterial protein synthesis in cell-free Escherichia coli incubated for 1 hr and measured for every 20 mins by bacterial cell-free transcription-translation assay; type: functional
Method in brief: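 E. coli cell-free coupled transcription-translation used a GFP gene in pEXP5-CT as template, started with 1 μg plasmid in 50 μL reactions. Feed buffer was added at 30 min, with incubation at 30 °C. Fluorescence (ex 475/em 520 nm) was read every 20 min. IC50 was taken at 1 h after feed addition from a four-parameter log(inhibitor)–response fit. Duplicates.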

Escherichia coli [2] = assay: microbe, parasite or virus in culture; settings: ATCC 25922

MIC (Klebsiella pneumoniae) | IC50 (Escherichia coli [1]; Escherichia coli) | MIC (Escherichia coli [2]) | Compound | IC50 (Escherichia coli [1])
> 64 µg/mL | > 40 µM | > 64 µg/mL | N=C(N)NCC/C=C(\NC(=O)[C@H](CCCCN)NC(=O)[C@H](Cc1cnc[nH]1)NC(=O)[C@@H]1CCCN1C(=O)[C@@H](CCCN)NC(=O)CNC(=O)[C@@H](N)[C@@H](O)CN)C(=O)N[C@@H](CCCCN)C(=O)NCCCCN | –
4 µg/mL (≈ 3.31 µM) | 1.85 µM | 16 µg/mL (≈ 13.3 µM) | C[C@H](NC(=O)[C@H](Cc1cnc[nH]1)NC(=O)[C@@H]1CCCN1C(=O)[C@@H](CCCN)NC(=O)CNC(=O)[C@@H](NC(=O)[C@@H](NC(=O)[C@@H](N)CCCCN)[C@@H](O)CN)[C@@H](O)CN)C(=O)N/C(=C\CCNC(=N)N)C(=O)N[C@@H](CCCCN)C(=O)NCCCCN | –
> 64 µg/mL | 10 µM | > 64 µg/mL | NCCCC[C@H](NC(=O)[C@H](Cc1cnc[nH]1)NC(=O)[C@@H]1CCCN1C(=O)[C@@H](CCCN)NC(=O)CNC(=O)[C@@H](NC(=O)[C@@H](NC(=O)[C@@H](N)CCCCN)[C@@H](O)CN)[C@@H](O)CN)C(=O)O | –
> 64 µg/mL | 4.5 µM | > 64 µg/mL | C[C@H](NC(=O)[C@@H](N)CCCCN)C(=O)N[C@H](C(=O)NCC(=O)N[C@H](CCCN)C(=O)N1CCC[C@H]1C(=O)N[C@@H](Cc1cnc[nH]1)C(=O)N[C@@H](CCCCN)C(=O)N/C(=C\CCNC(=N)N)C(=O)N[C@@H](CCCCN)C(=O)NCCCCN)[C@@H](O)CN | –
> 64 µg/mL | > 40 µM | > 64 µg/mL | C[C@@H](NC(=O)CNC(=O)[C@@H](NC(=O)[C@@H](NC(=O)[C@@H](N)CCCCN)[C@@H](O)CN)[C@@H](O)CN)C(=O)N1CCC[C@H]1C(=O)N[C@@H](Cc1cnc[nH]1)C(=O)N[C@@H](CCCCN)C(=O)N/C(=C\CCNC(=N)N)C(=O)N[C@@H](CCCCN)C(=O)NCCCCN | –
> 64 µg/mL | > 40 µM | > 64 µg/mL | N=C(N)NCC/C=C(\NC(=O)[C@H](CCCCN)NC(=O)[C@H](Cc1cnc[nH]1)NC(=O)[C@@H]1CCCN1C(=O)[C@@H](CCCN)NC(=O)CNC(=O)[C@@H](NC(=O)[C@H](CO)NC(=O)[C@@H](N)CCCCN)[C@@H](O)CN)C(=O)N[C@@H](CCCCN)C(=O)NCCCCN | –
> 64 µg/mL | 9.6 µM | > 64 µg/mL | NCCCC[C@H](N)C(=O)N[C@H](C(=O)N[C@H](C(=O)NCC(=O)N[C@H](CCCN)C(=O)N1CCC[C@H]1C(=O)N[C@@H](Cc1cnc[nH]1)C(=O)O)[C@@H](O)CN)[C@@H](O)CN | –
> 64 µg/mL | > 40 µM | > 64 µg/mL | N=C(N)NCC/C=C(\NC(=O)[C@H](CCCCN)NC(=O)[C@H](Cc1cnc[nH]1)NC(=O)[C@@H]1CCCN1C(=O)[C@@H](CCCN)NC(=O)CNC(=O)[C@@H](NC(=O)[C@@H](N)[C@@H](O)CN)[C@@H](O)CN)C(=O)N[C@@H](CCCCN)C(=O)NCCCCN | –
> 64 µg/mL | > 40 µM | > 64 µg/mL | C[C@H](O)[C@H](NC(=O)[C@@H](N)CCCCN)C(=O)N[C@H](C(=O)NCC(=O)N[C@H](CCCN)C(=O)N1CCC[C@H]1C(=O)N[C@@H](Cc1cnc[nH]1)C(=O)N[C@@H](CCCCN)C(=O)N/C(=C\CCNC(=N)N)C(=O)N[C@@H](CCCCN)C(=O)NCCCCN)[C@@H](O)CN | –
8 µg/mL (≈ 6.7 µM) | 0.83 µM | 16 µg/mL (≈ 13.4 µM) | C/C=C(\NC(=O)[C@H](CCCCN)NC(=O)[C@H](Cc1cnc[nH]1)NC(=O)[C@@H]1CCCN1C(=O)[C@@H](CCCN)NC(=O)CNC(=O)[C@@H](NC(=O)[C@@H](NC(=O)[C@@H](N)CCCCN)[C@@H](O)CN)[C@@H](O)CN)C(=O)N[C@@H](CCCCN)C(=O)NCCCCN | –
8 µg/mL (≈ 6.63 µM) | 0.73 µM | 16 µg/mL (≈ 13.3 µM) | C[C@H](N)C(=O)N[C@H](C(=O)N[C@H](C(=O)NCC(=O)N[C@H](CCCN)C(=O)N1CCC[C@H]1C(=O)N[C@@H](Cc1cnc[nH]1)C(=O)N[C@@H](CCCCN)C(=O)N/C(=C\CCNC(=N)N)C(=O)N[C@@H](CCCCN)C(=O)NCCCCN)[C@@H](O)CN)[C@@H](O)CN (H-A[Dab(3S-OH)][Dab(3S-OH)]G[dOrn]PHK[ΔZArg]K-{NH(CH2)4NH2}) | –
8 µg/mL (≈ 6.64 µM) | 1.06 µM | 8 µg/mL (≈ 6.64 µM) | N=C(N)NCC/C=C(\NC(=O)[C@H](CCCCN)NC(=O)[C@H](Cc1cnc[nH]1)NC(=O)[C@@H]1CCCN1C(=O)[C@@H](CCCN)NC(=O)CNC(=O)CNC(=O)[C@@H](NC(=O)[C@@H](N)CCCCN)[C@@H](O)CN)C(=O)N[C@@H](CCCCN)C(=O)NCCCCN (H-K[Dab(3S-OH)]GG[dOrn]PHK[ΔZArg]K-{NH(CH2)4NH2}) | –
4 µg/mL (≈ 3.24 µM) | 0.66 µM | 4 µg/mL (≈ 3.24 µM) | N=C(N)NCC/C=C(\NC(=O)[C@H](CCCCN)NC(=O)[C@H](Cc1cnc[nH]1)NC(=O)[C@@H]1CCCN1C(=O)[C@@H](CCCN)NC(=O)CNC(=O)[C@H](CO)NC(=O)[C@@H](NC(=O)[C@@H](N)CCCCN)[C@@H](O)CN)C(=O)N[C@@H](CCCCN)C(=O)NCCCCN (H-K[Dab(3S-OH)]SG[dOrn]PHK[ΔZArg]K-{NH(CH2)4NH2}) | –
2 µg/mL (≈ 1.6 µM) | 0.8 µM | 4 µg/mL (≈ 3.21 µM) | CC(C)[C@H](NC(=O)[C@@H](NC(=O)[C@@H](N)CCCCN)[C@@H](O)CN)C(=O)NCC(=O)N[C@H](CCCN)C(=O)N1CCC[C@H]1C(=O)N[C@@H](Cc1cnc[nH]1)C(=O)N[C@@H](CCCCN)C(=O)N/C(=C\CCNC(=N)N)C(=O)N[C@@H](CCCCN)C(=O)NCCCCN (H-K[Dab(3S-OH)]VG[dOrn]PHK[ΔZArg]K-{NH(CH2)4NH2}) | –
4 µg/mL (≈ 3.24 µM) | 0.73 µM | 4 µg/mL (≈ 3.24 µM) | CC[C@H](NC(=O)[C@@H](NC(=O)[C@@H](N)CCCCN)[C@@H](O)CN)C(=O)NCC(=O)N[C@H](CCCN)C(=O)N1CCC[C@H]1C(=O)N[C@@H](Cc1cnc[nH]1)C(=O)N[C@@H](CCCCN)C(=O)N/C(=C\CCNC(=N)N)C(=O)N[C@@H](CCCCN)C(=O)NCCCCN (H-K[Dab(3S-OH)][Abu]G[dOrn]PHK[ΔZArg]K-{NH(CH2)4NH2}) | –
32 µg/mL (≈ 25.8 µM) | 2.41 µM | 16 µg/mL (≈ 12.9 µM) | C[C@H](NC(=O)[C@@H](CCCN)NC(=O)CNC(=O)[C@@H](NC(=O)[C@@H](NC(=O)[C@@H](N)CCCCN)[C@@H](O)CN)[C@@H](O)CN)C(=O)N[C@@H](Cc1cnc[nH]1)C(=O)N[C@@H](CCCCN)C(=O)N/C(=C\CCNC(=N)N)C(=O)N[C@@H](CCCCN)C(=O)NCCCCN (H-K[Dab(3S-OH)][Dab(3S-OH)]G[dOrn]AHK[ΔZArg]K-{NH(CH2)4NH2}) | –
8 µg/mL (≈ 6.68 µM) | 0.39 µM | 8 µg/mL (≈ 6.68 µM) | C[C@H](NC(=O)[C@@H]1CCCN1C(=O)[C@@H](CCCN)NC(=O)CNC(=O)[C@@H](NC(=O)[C@@H](NC(=O)[C@@H](N)CCCCN)[C@@H](O)CN)[C@@H](O)CN)C(=O)N[C@@H](CCCCN)C(=O)N/C(=C\CCNC(=N)N)C(=O)N[C@@H](CCCCN)C(=O)NCCCCN (H-K[Dab(3S-OH)][Dab(3S-OH)]G[dOrn]PAK[ΔZArg]K-{NH(CH2)4NH2}) | –
64 µg/mL (≈ 54.2 µM) | 2.4 µM | > 64 µg/mL | C[C@H](NC(=O)[C@H](CCCCN)NC(=O)[C@H](Cc1cnc[nH]1)NC(=O)[C@@H]1CCCN1C(=O)[C@@H](CCCN)NC(=O)CNC(=O)[C@@H](NC(=O)[C@@H](NC(=O)[C@@H](N)CCCCN)[C@@H](O)CN)[C@@H](O)CN)C(=O)N[C@@H](CCCCN)C(=O)NCCCCN (H-K[Dab(3S-OH)][Dab(3S-OH)]G[dOrn]PHKAK-{NH(CH2)4NH2}) | –
8 µg/mL (≈ 6.32 µM) | 1.53 µM | 32 µg/mL (≈ 25.3 µM) | N=C(N)NCCC[C@H](NC(=O)[C@H](CCCCN)NC(=O)[C@H](Cc1cnc[nH]1)NC(=O)[C@@H]1CCCN1C(=O)[C@@H](CCCN)NC(=O)CNC(=O)[C@@H](NC(=O)[C@@H](NC(=O)[C@@H](N)CCCCN)[C@@H](O)CN)[C@@H](O)CN)C(=O)N[C@@H](CCCCN)C(=O)NCCCCN (H-K[Dab(3S-OH)][Dab(3S-OH)]G[dOrn]PHKRK-{NH(CH2)4NH2}) | –
16 µg/mL (≈ 12.6 µM) | 0.98 µM | 16 µg/mL (≈ 12.6 µM) | N=C(N)NCCC[C@@H](NC(=O)[C@H](CCCCN)NC(=O)[C@H](Cc1cnc[nH]1)NC(=O)[C@@H]1CCCN1C(=O)[C@@H](CCCN)NC(=O)CNC(=O)[C@@H](NC(=O)[C@@H](NC(=O)[C@@H](N)CCCCN)[C@@H](O)CN)[C@@H](O)CN)C(=O)N[C@@H](CCCCN)C(=O)NCCCCN (H-K[Dab(3S-OH)][Dab(3S-OH)]G[dOrn]PHK[dR]K-{NH(CH2)4NH2}) | –
4 µg/mL (≈ 3.75 µM) | 0.43 µM | 16 µg/mL (≈ 15 µM) | N=C(N)NCC/C=C(\NC(=O)[C@H](CCCCN)NC(=O)[C@H](Cc1cnc[nH]1)NC(=O)[C@@H]1CCCN1C(=O)[C@@H](CCCN)NC(=O)CNC(=O)[C@@H](NC(=O)[C@@H](NC(=O)[C@@H](N)CCCCN)[C@@H](O)CN)[C@@H](O)CN)C(=O)O (H-K[Dab(3S-OH)][Dab(3S-OH)]G[dOrn]PHK[ΔZArg]-OH) | –
8 µg/mL (≈ 6.63 µM) | 1.04 µM | 8 µg/mL (≈ 6.63 µM) | C[C@H](NC(=O)/C(=C/CCNC(=N)N)NC(=O)[C@H](CCCCN)NC(=O)[C@H](Cc1cnc[nH]1)NC(=O)[C@@H]1CCCN1C(=O)[C@@H](CCCN)NC(=O)CNC(=O)[C@@H](NC(=O)[C@@H](NC(=O)[C@@H](N)CCCCN)[C@@H](O)CN)[C@@H](O)CN)C(=O)NCCCCN (H-K[Dab(3S-OH)][Dab(3S-OH)]G[dOrn]PHK[ΔZArg]A-{NH(CH2)4NH2}) | –
– | 7.74 µM | – | O=C(N[C@H](CO)[C@H](O)c1ccc([N+](=O)[O-])cc1)C(Cl)Cl [CHLORAMPHENICOL] | –
– | 2.12 µM | – | CC[C@H]1OC(=O)[C@H](C)[C@@H](O[C@H]2C[C@@](C)(OC)[C@@H](O)[C@H](C)O2)[C@H](C)[C@@H](O[C@@H]2O[C@H](C)C[C@H](N(C)C)[C@H]2O)[C@](C)(O)C[C@@H](C)C(=O)[C@H](C)[C@@H](O)[C@]1(C)O [ERYTHROMYCIN] | –
– | 0.99 µM | – | CN[C@@H]1[C@H](O)[C@H](NC)[C@H]2O[C@@]3(O)C(=O)C[C@@H](C)O[C@H]3O[C@@H]2[C@H]1O [SPECTINOMYCIN] | –
– | – | – | GENTAMICIN | 0.31 µM
